What was measured:
[1] = Cytotoxicity against human Akata cells assessed as cell viability by XTT assay; assay type: cell-based
Outline: (§1)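 EC50 is the concentration that reduces virus replication by 50%. CC50 is the concentration giving 50% loss of viability in uninfected cells. Both are calculated by linear regression analysis. The selectivity index is CC50 divided by EC50.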

[2] = tested on: Human gammaherpesvirus 4; assay: Antiviral activity against Epstein-Barr virus infected in human Akata cells assessed as virus induced cytopathic effects by XTT assay; assay type: functional, organism-based; details: human gammaherpesvirus 4, Akata; outline: as §1
[3] = Cytotoxicity against human CEM-SS cells assessed as cell viability by XTT assay; assay type: cell-based; outline: as §1
[4] = Selectivity index, ratio of CC50 for human Akata cells to EC50 for Epstein-Barr virus infected in human Akata cells; assay type: toxicity, cell-based; details: read-out: Ratio CC50/EC50; outline: as §1
[5] = tested on: Human immunodeficiency virus 1; assay: Antiviral activity against Human immunodeficiency virus 1 infected in human CEM-SS cells assessed as virus induced cytopathic effects; assay type: functional, organism-based; details: Human immunodeficiency virus 1, CEM-SS; outline: as §1
[6] = Selectivity index, ratio of CC50 for human CEM-SS cells to EC50 for Human immunodeficiency virus 1 infected in human CEM-SS cells; assay type: toxicity, cell-based; details: read-out: Ratio CC50/EC50; outline: as §1

Work on `Cc1cccc(Cn2cc(Nc3ccccc3)c(=O)[nH]c2=O)c1` yielded a CC50 [1] of over 100 µM, an EC50 [2] of 99.1 µM and a CC50 [3] of over 200 µM. The selectivity ratio [4] was over 1, the EC50 [5] was 44.7 µM and the selectivity ratio [6] was over 4.5.

With `O=c1[nH]c(=O)n(Cc2cccc(Oc3ccccc3)c2)cc1Nc1ccccc1` the CC50 [1] was over 100 µM, the EC50 [2] was 2.3 µM and the CC50 [3] was over 100 µM. For the same compound, the selectivity ratio [4] was over 43 and the EC50 [5] was over 100 µM.

`Cc1ccccc1Cn1cc(Nc2ccccc2)c(=O)[nH]c1=O` showed a CC50 [1] of over 100 µM, an EC50 [2] of 12 µM and a CC50 [3] of over 100 µM. It also gave a selectivity ratio [4] of over 8.3 and an EC50 [5] of over 100 µM.

Compound `O=c1[nH]c(=O)n(Cc2ccccc2)cc1Nc1ccccc1` has a CC50 [3] of over 100 µM and an EC50 [5] of over 100 µM.

`O=c1[nH]c(=O)n(Cc2cccc(Cl)c2)cc1Nc1ccccc1` gave a CC50 [1] of over 100 µM, an EC50 [2] of 20 µM and a selectivity ratio [4] of over 5.

`O=c1[nH]c(=O)n(Cc2ccc(Cl)cc2Cl)cc1NCCc1ccccc1` gave a CC50 [1] of over 100 µM, an EC50 [2] of 67.2 µM and a CC50 [3] of over 100 µM. For the same compound, the selectivity ratio [4] was over 1.5, the EC50 [5] was 42.7 µM and the selectivity ratio [6] was over 2.34.

`Cc1cc(C)cc(Cn2cc(NCc3ccccc3)c(=O)[nH]c2=O)c1` showed a CC50 [3] of 168 µM, an EC50 [5] of 9.5 µM and a selectivity ratio [6] of 17.8.

Work on `O=c1[nH]c(=O)n(Cc2ccc(Cl)cc2Cl)cc1NCc1ccccc1` yielded a CC50 [1] of 96.3 µM, an EC50 [2] of 39.6 µM and a CC50 [3] of over 100 µM. It also gave a selectivity ratio [4] of 2.4, an EC50 [5] of 54.6 µM and a selectivity ratio [6] of over 1.8.

In the case of `Cc1cc(C)cc(Cn2cc(Nc3ccccc3)c(=O)[nH]c2=O)c1`, the CC50 [1] is reported as 96.2 µM, the EC50 [2] is reported as over 20 µM and the CC50 [3] is reported as over 200 µM. The selectivity ratio [4] was under 4.8, the EC50 [5] was 11.9 µM and the selectivity ratio [6] was over 16.8.

In the case of `Cc1ccc(Nc2cn(Cc3ccc(Cl)cc3Cl)c(=O)[nH]c2=O)cc1`, the CC50 [1] is reported as 92.3 µM, the EC50 [2] is reported as 43.3 µM and the selectivity ratio [4] is reported as 2.1.

For `O=c1[nH]c(=O)n([C@H]2CO[C@@H](CO)O2)cc1I`, the CC50 [1] was over 100 µM, the EC50 [2] was 0.033 µM and the selectivity ratio [4] was over 3030.

Work on `Cc1cn([C@H]2C[C@H](N=[N+]=[N-])[C@@H](CO)O2)c(=O)[nH]c1=O` [ZIDOVUDINE] yielded a CC50 [3] of over 1 µM, an EC50 [5] of 0.008 µM and a selectivity ratio [6] of over 125.

From ChEMBL document CHEMBL1287718, “1-Benzyl derivatives of 5-(arylamino)uracils as anti-HIV-1 and anti-EBV agents” (Bioorg Med Chem, 2010)
